According to ChEMBL document CHEMBL2311247, “Antimicrobial activity of various 4- and 5-substituted 1-phenylnaphthalenes” (2013):
Values after ≈ are worked out from the molar mass of the structure shown. Active and inactive are the calls of the source. No cut-off for these calls is given here.

Experiments:
Staphylococcus aureus [1] = test: Antibacterial activity against methicillin-sensitive Staphylococcus aureus 8325-4 assessed as growth inhibition after 24 hrs by CLSI broth microdilution method; type: functional; conditions: 8325-4, 24 h
In short: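 MSSA strain 8325-4; log-phase inoculum at 10⁵ CFU/mL. 2-fold serial dilutions, 64 to 0.031 µg/mL, in cation-adjusted Mueller-Hinton broth. Aerobic incubation, 24 h, 37 °C. Growth read as OD₆₀₀. MIC is the lowest concentration giving ≥90% growth inhibition.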

Staphylococcus aureus [2] = test: Antibacterial activity against methicillin-resistant Staphylococcus aureus ATCC 33591 assessed as growth inhibition after 24 hrs by CLSI broth microdilution method; type: functional; conditions: ATCC 33591, 24 h
In short: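 CLSI broth microdilution. Log-phase bacteria at 10⁵ CFU/mL are added to 2-fold serial dilutions from 64 to 0.031 µg/mL in cation-adjusted Mueller-Hinton broth with 2% NaCl. Plates are incubated aerobically for 24 h at 37 °C and growth is read as OD₆₀₀. MIC is the lowest concentration giving ≥90% growth inhibition.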

Enterococcus faecalis [3] = test: Antibacterial activity against vancomycin-sensitive Enterococcus faecalis ATCC 19433 assessed as growth inhibition after 24 hrs by CLSI broth microdilution method; type: functional; conditions: ATCC 19433, 24 h
In short: (§1)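 Run per CLSI broth microdilution. Log-phase E. faecalis at 10⁵ CFU/mL in brain-heart infusion broth with 2-fold serial dilutions (64 to 0.031 µg/mL), incubated aerobically 24 h at 37 °C. Growth is measured by OD₆₀₀, and MIC is the lowest concentration inhibiting growth by ≥90%.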

Enterococcus faecalis [4] = test: Antibacterial activity against vancomycin-resistant Enterococcus faecalis ATCC 51575 assessed as growth inhibition after 24 hrs by CLSI broth microdilution method; type: functional; conditions: ATCC 51575, 24 h; in short: as §1
[5] = molecular target: T1, Cell division protein FtsZ (Staphylococcus aureus) (UniProt P0A031); test: Stimulation of Staphylococcus aureus ATCC 33591-D FtsZ polymerization expressed in Escherichia coli BL21 (DE3) assessed as inhibition of FtsZ Z-ring formation at 40 ug/mL by microtiter plate-based turbidity assay; conditions: TDE = time-dependent effect
T1 sequence (whole entry): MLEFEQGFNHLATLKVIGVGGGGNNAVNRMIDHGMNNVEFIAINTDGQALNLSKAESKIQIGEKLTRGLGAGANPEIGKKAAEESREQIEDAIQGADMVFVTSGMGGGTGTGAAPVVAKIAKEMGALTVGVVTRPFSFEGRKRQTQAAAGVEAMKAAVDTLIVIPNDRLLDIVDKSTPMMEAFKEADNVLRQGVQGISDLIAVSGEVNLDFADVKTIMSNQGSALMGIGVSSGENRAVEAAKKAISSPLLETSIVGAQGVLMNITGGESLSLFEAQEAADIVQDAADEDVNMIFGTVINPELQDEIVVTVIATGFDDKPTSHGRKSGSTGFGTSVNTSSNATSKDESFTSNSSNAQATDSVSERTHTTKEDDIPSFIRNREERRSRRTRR
In short: (§2)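 SaFtsZ expressed in E. coli BL21 (DE3) under 1 mM IPTG induction for 3 h at 37 °C. Purified by MonoQ anion exchange then Superdex-200, about 90% pure. Turbidity assay at 25 °C in 50 mM Tris·HCl pH 7.4, 50 mM KCl, 2 mM magnesium acetate, 1 mM GTP. Compound at 40 µg/mL. Reaction started with 10 µM protein (final). A₃₄₀ monitored continuously for 300 min.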

[6] = molecular target: T1, Cell division protein FtsZ (Staphylococcus aureus); test: Stimulation of Staphylococcus aureus ATCC 33591-D FtsZ polymerization expressed in Escherichia coli BL21 (DE3) assessed as inhibition of FtsZ Z-ring formation at 40 ug/mL measured for 300 mins by microtiter plate-based turbidity assay; in short: as §2

Row | SMILES | MIC (Staphylococcus aureus [1]) [µg/mL] | MIC (Staphylococcus aureus [2]) [µg/mL] | MIC (Enterococcus faecalis [3]) [µg/mL] | MIC (Enterococcus faecalis [4]) [µg/mL] | inhibition [5] | inhibition [6]
1 | COc1cc(C(F)(F)F)ccc1-c1cccc2c(CN=C(N)N)cccc12 | 2 (≈ 5.36 µM) | 8 (≈ 21.4 µM) | 4 (≈ 10.7 µM) | 4 (≈ 10.7 µM) |  | 
2 | CC(C)(C)c1ccc(-c2cccc3c(CC(=N)N)cccc23)cc1 | 4 (≈ 12.6 µM) | 4 (≈ 12.6 µM) | 4 (≈ 12.6 µM) | 8 (≈ 25.3 µM) |  | 
3 | CC(C)(C)c1ccc(-c2cccc3c(CN=C(N)N)cccc23)cc1 | 0.5 (≈ 1.51 µM) | 2 (≈ 6.03 µM) | 2 (≈ 6.03 µM) | 4 (≈ 12.1 µM) | tde | inactive
4 | COc1cc(C(F)(F)F)ccc1-c1cccc2c(CCN=C(N)N)cccc12 | 2 (≈ 5.16 µM) | 8 (≈ 20.7 µM) | 4 (≈ 10.3 µM) | 4 (≈ 10.3 µM) |  | 
5 | COc1ccc2c(c[n+](C)c3c4cc5c(cc4ccc23)OCO5)c1OC [CHELERYTHRINE] | 4 | 4 | 32 | 32 |  | 
6 | CC(C)(C)c1ccc(-c2ccc(CCN)c3ccccc23)cc1 | 4 (≈ 13.2 µM) | 4 (≈ 13.2 µM) | 4 (≈ 13.2 µM) | 4 (≈ 13.2 µM) |  | 
7 | CC[C@H]1OC(=O)[C@H](C)[C@@H](O[C@H]2C[C@@](C)(OC)[C@@H](O)[C@H](C)O2)[C@H](C)[C@@H](O[C@@H]2O[C@H](C)C[C@H](N(C)C)[C@H]2O)[C@](C)(O)C[C@@H](C)C(=O)[C@H](C)[C@@H](O)[C@]1(C)O [ERYTHROMYCIN] | 0.13 (≈ 0.177 µM) | > 64 | 1 (≈ 1.36 µM) | > 64 |  | 
8 | CN[C@H](CC(C)C)C(=O)N[C@H]1C(=O)N[C@@H](CC(N)=O)C(=O)N[C@H]2C(=O)N[C@H]3C(=O)N[C@H](C(=O)N[C@H](C(=O)O)c4cc(O)cc(O)c4-c4cc3ccc4O)[C@H](O)c3ccc(c(Cl)c3)Oc3cc2cc(c3O[C@@H]2O[C@H](CO)[C@@H](O)[C@H](O)[C@H]2O[C@H]2C[C@](C)(N)[C@H](O)[C@H](C)O2)Oc2ccc(cc2Cl)[C@H]1O [VANCOMYCIN] |  |  | 1 (≈ 0.69 µM) | > 64 |  | 
9 | N=C(N)Cc1cccc2c(-c3ccc(C(F)(F)F)cc3)cccc12 | 4 (≈ 12.2 µM) | 8 (≈ 24.4 µM) | 4 (≈ 12.2 µM) | 8 (≈ 24.4 µM) |  | 
10 | CC(C)(C)c1ccc(-c2ccc(CN=C(N)N)c3ccccc23)cc1 | 2 (≈ 6.03 µM) | 2 (≈ 6.03 µM) | 2 (≈ 6.03 µM) | 2 (≈ 6.03 µM) |  | 
11 | NC(N)=NCc1cccc2c(-c3ccc(C4CC4)cc3)cccc12 | 1 (≈ 3.17 µM) | 8 (≈ 25.4 µM) | 8 (≈ 25.4 µM) | 8 (≈ 25.4 µM) |  | 
12 | C[n+]1cc2c3c(ccc2c2ccc4cc5c(cc4c21)OCO5)OCO3 [SANGUINARIUM] | 2 | 2 | 8 | 16 |  | 
13 | CC(C)(C)c1ccc(-c2cccc3c(CCN=C(N)N)cccc23)cc1 | 1 (≈ 2.89 µM) | 2 (≈ 5.79 µM) | 2 (≈ 5.79 µM) | 2 (≈ 5.79 µM) |  | 
14 | COc1cc(C(F)(F)F)ccc1-c1cccc2c(CCN)cccc12 | 8 (≈ 23.2 µM) | 16 (≈ 46.3 µM) | 8 (≈ 23.2 µM) | 8 (≈ 23.2 µM) |  | 
15 | Cc1onc(-c2ccccc2)c1C(=O)N[C@@H]1C(=O)N2[C@@H]1SC(C)(C)[C@@H]2C(=O)O [OXACILLIN] | 0.06 (≈ 0.149 µM) | > 64 | 8 (≈ 19.9 µM) | > 64 |  | 
16 | CC(C)(C)c1ccc(-c2cccc3c(CN)cccc23)cc1 | 4 (≈ 13.8 µM) | 4 (≈ 13.8 µM) | 8 (≈ 27.6 µM) | 8 (≈ 27.6 µM) |  | 
17 | CC(C)(C)c1ccc(-c2cccc3c(CCN)cccc23)cc1 | 2 (≈ 6.59 µM) | 4 (≈ 13.2 µM) | 2 (≈ 6.59 µM) | 4 (≈ 13.2 µM) | tde | inactive
18 | NC(N)=NCCc1cccc2c(-c3ccc(C(F)(F)F)cc3)cccc12 | 1 (≈ 2.8 µM) | 4 (≈ 11.2 µM) | 4 (≈ 11.2 µM) | 4 (≈ 11.2 µM) |  | 
19 | NCCc1cccc2c(-c3ccc(C(F)(F)F)cc3O)cccc12 | 8 (≈ 24.1 µM) | 16 (≈ 48.3 µM) | 16 (≈ 48.3 µM) | 16 (≈ 48.3 µM) |  | 
20 | CC(C)(C)c1ccc(-c2ccc(CCN=C(N)N)c3ccccc23)cc1 | 2 (≈ 5.79 µM) | 4 (≈ 11.6 µM) | 2 (≈ 5.79 µM) | 4 (≈ 11.6 µM) |  | 
21 | CCC[C@@H]1C[C@@H](C(=O)N[C@@H]([C@H]2O[C@H](SC)[C@H](O)[C@@H](O)[C@H]2O)[C@H](C)Cl)N(C)C1 [CLINDAMYCIN] | 0.03 (≈ 0.0706 µM) | > 64 | 2 (≈ 4.71 µM) | > 64 |  | 
22 | NC(N)=NCc1cccc2c(-c3ccc(Cl)cc3)cccc12 | 2 (≈ 6.46 µM) | 8 (≈ 25.8 µM) | 8 (≈ 25.8 µM) | 8 (≈ 25.8 µM) |  | 
23 | CN(C)[C@@H]1C(O)=C(C(N)=O)C(=O)[C@@]2(O)C(O)=C3C(=O)c4c(O)cccc4[C@@](C)(O)[C@H]3C[C@@H]12 [TETRACYCLINE] | 0.06 (≈ 0.135 µM) | 64 (≈ 144 µM) | 0.5 (≈ 1.13 µM) | > 64 |  | 
24 | NC(N)=NCc1cccc2c(-c3ccc(C(F)(F)F)cc3)cccc12 | 2 (≈ 5.82 µM) | 8 (≈ 23.3 µM) | 8 (≈ 23.3 µM) | 16 (≈ 46.6 µM) |  | 
25 | NC(N)=NCc1cccc2c(-c3ccc(Br)cc3)cccc12 | 2 (≈ 5.65 µM) | 8 (≈ 22.6 µM) | 8 (≈ 22.6 µM) | 8 (≈ 22.6 µM) |  | 
26 | CC(C)(C)c1ccc(-c2ccc(CN)c3ccccc23)cc1 | 4 (≈ 13.8 µM) | 8 (≈ 27.6 µM) | 8 (≈ 27.6 µM) | 8 (≈ 27.6 µM) |  | 
